# KCNK3 block – human KCNK3 channel inhibitors, primary screen, CHO cells, FluxOR thallium flux, B-score; Potassium channel subfamily K member 3 (Homo sapiens), O14649; FluxOR fluorescence; stronger effect = lower value; B-score at 10 µM; 340,000 compounds, 0.84% hits; AID 602410, 2012;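 active = B-score under library mean minus 4 SD, starting fluorescence ratio at most library mean plus 5 SD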;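 note: more negative B-score means stronger inhibition of thallium flux through KCNK3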
# Kir21 block – inhibitors of mouse Kir2.1 inward-rectifier potassium channel | HEK293-Kir2.1, FluxOR thallium flux fluorescence; stronger effect = lower value | B-score at 10 µM | 310,000 compounds, 0.85% hits;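 active = fluorescence ratio B-score at or below minus 3 SD of library scores, with starting-brightness B-score within 2 SD, cut at about -4.2 in these data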;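 note: channel flux triggered by added potassium and thallium sulfate stimulus; B-score of peak minus minimum fluorescence over baseline after thallium stimulus; more negative B-score means stronger Kir2.1 block with less thallium influx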
# Target sequence (P35561 whole entry, looked up): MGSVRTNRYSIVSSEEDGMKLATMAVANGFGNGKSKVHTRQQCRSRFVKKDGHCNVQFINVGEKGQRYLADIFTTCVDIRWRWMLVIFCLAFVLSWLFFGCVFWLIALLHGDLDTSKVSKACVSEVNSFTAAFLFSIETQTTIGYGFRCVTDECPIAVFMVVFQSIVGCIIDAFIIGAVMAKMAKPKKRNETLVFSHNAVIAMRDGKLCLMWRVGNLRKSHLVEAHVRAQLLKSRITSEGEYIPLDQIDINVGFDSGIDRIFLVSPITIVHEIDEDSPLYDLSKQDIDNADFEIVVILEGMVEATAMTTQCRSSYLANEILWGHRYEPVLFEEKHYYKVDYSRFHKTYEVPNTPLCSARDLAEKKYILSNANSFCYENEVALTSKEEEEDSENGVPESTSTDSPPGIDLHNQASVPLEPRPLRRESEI
# KCNQ1 pot – potentiators or activators of KCNQ1 channel, primary screen, cell-based, thallium flux, high-throughput; 310,000 compounds, 0.35% hits; CHO-K1 KCNQ1, thallium flux FluxOR fluorescence; stronger effect = higher value; Potassium voltage-gated channel subfamily KQT member 1 (Homo sapiens), P51787; B-score at 10 µM; AID 2648, 2010;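 active = fluorescence ratio B-score, a plate-corrected score, at least three library SD, with initial intensity B-score within 5 SD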
#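 Schedule – 37 °C overnight plating, 90-min dark dye load, 20-min compound pretreatment · System – stable KCNQ1 CHO-K1 line · Probe or stimulus – thallium- and potassium-containing depolarizing buffer · Measured by – kinetic FluxOR fluorescence, 10 s baseline plus 110 s post-stimulus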
# hERG rescue – hERG rescue from dofetilide block, primary screen, cell-based, CHO-hERG, FluxOR thallium flux, dofetilide IC70; Voltage-gated inwardly rectifying potassium channel KCNH2 (Homo sapiens), Q12809; dofetilide IC70 present; activation (rescue from dofetilide block), less the hit threshold, % at 10 µM; 310,000 compounds, 0.51% hits; AID 1511, 2009;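 active = activation above the mean of controls blocked by dofetilide plus 5 SD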;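 note: thallium influx through hERG after potassium depolarization seen as dye fluorescence rise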
# KCNK9 inh – KCNK9 potassium channel inhibitors, primary screen, HEK293 cells, thallium flux; Potassium channel subfamily K member 9 (Homo sapiens), Q9NPC2; FluxOR thallium flux fluorescence; stronger effect = lower value; B-score at 10 µM; 310,000 compounds, 1.2% hits;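 active = ratio B-score over 3 SD below the library mean, with starting fluorescence within 5 SD of its mean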;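 note: negative B-score means less thallium flux so channel inhibition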
# KCNQ1 block – inhibitors of human KCNQ1 channel, primary screen, cell-based, thallium flux, high-throughput; Potassium voltage-gated channel subfamily KQT member 1 (Homo sapiens), P51787; CHO-K1 KCNQ1, FluxOR thallium flux fluorescence; stronger effect = higher value; B-score at 10 µM; 310,000 compounds, 1.3% hits; AID 2642, 2010;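 active = compounds whose thallium flux B-score, printed positive for inhibition, exceeds three library SD while starting fluorescence stays within three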;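 note: channel opened by potassium depolarization with thallium stimulus after 20 min compound exposure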
# KCNK3 inh conf – retest of human KCNK3 channel inhibitors, confirmation, CHO cells, FluxOR thallium flux, triplicate | shares compounds with KCNK3 block | FluxOR fluorescence; 0% buffer, 100% carvedilol maximal block | ratio percent of control, % at 10 µM | 2,400 compounds, 99% hits | AID 651638, 2012;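 active = ratio percent of control, averaged over triplicates, above buffer control mean plus 5 SD, cut at about 64% in these data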;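 note: ratio is the fluorescence rise from min to max over baseline after thallium stimulus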
# KCNK3 noninduced – thallium flux inhibition in non-induced cells, primary screen, counter-screen for KCNK3 inhibitor project, cell-based, non-induced KCNK3 line, FluxOR thallium, triplicate; thallium flux ratio (lower = more inhibition) at 10 µM; shares compounds with KCNK3 block; non-induced KCNK3 parental cells; stronger effect = lower value; 2,400 compounds, 40% hits;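 active = thallium flux ratio, averaged over three wells, more than 5 SD below the buffer control mean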;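 note: host cells are CHO cells without KCNK3 induction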
# Hits are given with their value; n = inactive; x = no result shown. Hits are enriched below; roughly 3.8% of the tested compounds scored in any of these assays.
SMILES,KCNK3 block,Kir21 block,KCNQ1 pot,hERG rescue,KCNK9 inh,KCNQ1 block,KCNK3 inh conf,KCNK3 noninduced
Cc1cccc(-c2cc3nc4c(c(N5CCCC(O)C5)n3n2)CCC4)c1 (centres undefined),-10,n,n,n,n,n,103,n
FC(F)(F)c1cnc(COc2ccc(Cl)cc2Cl)c(Cl)c1,-9.7,n,n,n,n,n,102,n
CCOC(=O)C1=C(c2ccccc2)NC(SCC(=O)Nc2cccc(C)c2)=C(C#N)C1c1ccco1 (centres undefined),-8.7,n,n,n,-6.7,n,113,n
CCOCCSc1n[nH]c(=O)n1CCc1ccccc1,n,n,n,n,n,n,x,x
O=C(c1ccc(COc2ccc(Cl)cc2)o1)N1CCN(Cc2ccc3c(c2)OCO3)CC1,-9.8,n,n,n,n,n,146,0.11
CCCOc1cc(C)c(Cl)cc1S(=O)(=O)N(CC)CC,-11,n,n,n,n,n,99,n
COc1cccc(Nc2nnc(SCc3cc([N+](=O)[O-])cc4c3OCOC4)s2)c1,n,n,n,n,n,n,x,x
CN(CC(=O)Nc1ccc(Cl)c(C(F)(F)F)c1)C(=O)c1cccc(N2C(=O)CCC2=O)c1,n,x,x,x,x,x,x,x
Fc1ccc(C(c2nnnn2Cc2cccs2)N2CCN(c3ccccc3)CC2)cc1 (centres undefined),-10,n,n,n,-7.4,n,102,n
CCOC(=O)C1CCCN(C(=O)Cn2nc(C)n3c(cc4c(OC)cccc43)c2=O)C1 (centres undefined),n,n,n,n,n,n,x,x
CSc1ccccc1C(=O)N(C)C(c1ccccc1)c1ccccc1,-9.1,n,n,n,n,n,108,n
Cc1ccc(S(=O)(=O)CCC(=O)c2cccc([N+](=O)[O-])c2)cc1,-9.5,-9.5,n,n,n,n,114,0.12
CCc1c(-c2ccccc2)nc2nc(C)c(C)nn12,-8.9,n,n,n,n,n,104,0.14
Clc1ccc(Cc2ccccn2)cc1,n,x,x,x,x,x,x,x
COc1ccc(NC2c3ccccc3C(=O)N2c2cccnc2)cc1Cl (centres undefined),-10,n,n,n,n,n,117,n
O=C(C[n+]1cc(-c2ccc(Cl)cc2)n2c1CCC2)N1c2ccccc2Sc2ccccc21,n,n,n,n,n,n,x,x
Cc1noc(C)c1COc1cccc(C(=O)OCCOc2ccc(F)cc2)c1,-14,n,n,n,n,n,116,n
Cc1cccc(N=c2oc3cc(O)ccc3cc2C(N)=O)c1,-8.8,n,n,n,n,n,113,n
CCOc1cc(CNCCN2CCOCC2)ccc1OCc1ccccc1Cl,n,n,n,n,n,n,x,x
O=[N+]([O-])c1ccc(NCc2ccccc2N2CCC(CO)CC2)nc1,n,n,n,n,n,n,x,x
COc1cccc(NC(=O)c2cc(-c3ccc(OC)cc3OC)nc3ccccc23)c1,-9.4,n,n,n,n,6,103,n
COCCc1ncc(CN2CCCC(C(=O)Nc3cccc(-c4cccc(C)c4)c3)C2)cn1 (centres undefined),-9,n,n,n,n,n,91,n
CC(=O)OC(COc1cccc(C)c1)Cn1cnc2ccccc21 (centres undefined),-9.4,n,n,n,n,n,126,0.16
COC(=O)c1cc(NC2c3ccccc3C(=O)N2c2cccnc2)cc(C(=O)OC)c1 (centres undefined),-9,n,n,n,n,n,119,0.15
O=C(CC1Oc2ccccc2NC1=O)NCc1ccccc1 (centres undefined),n,n,n,n,n,n,x,x
SMILES,KCNK3 block,Kir21 block,KCNQ1 pot,hERG rescue,KCNK9 inh,KCNQ1 block,KCNK3 inh conf,KCNK3 noninduced
CCOC(=O)N1C/C(=C\c2ccccc2)C(=O)/C(=C/c2ccccc2)C1,-10,n,n,n,n,10,113,n
Cc1c(C(=O)NCCSCc2ccccc2)cccc1[N+](=O)[O-],n,n,n,n,n,n,x,x
O=C(COc1ccc(Cl)cc1Br)OCC(=O)c1ccc[nH]1,n,x,x,x,x,x,x,x
CN(Cc1ccccc1F)C(=O)COc1ccc(C(=O)c2ccccc2)cc1,-12,n,n,n,-7.7,n,119,n
Cc1c(C(=O)OC(C)C(=O)N(C)Cc2ccccc2)oc2ccccc12 (centres undefined),-12,x,x,x,x,x,77,n
Cc1cc(C)c2c(N)c(C(=O)c3ccc(Cl)cc3)sc2n1,n,n,n,n,n,n,x,x
COc1ccc2[nH]c3c(c2c1)CCN1C(=O)N([C@@H](C)C(=O)NC2CCCCC2C)C(=O)[C@]31C (some centres undefined),n,n,n,n,n,n,x,x
CCOC(=O)/C(C#N)=C/c1cc(C)n(-c2ccc(C)cc2)c1C,-9.6,n,n,n,n,n,110,n
O=C(CSc1nc2ccccc2c(=O)n1CC1CCCO1)Nc1ccccc1Cl (centres undefined),-12,n,n,n,-7.6,n,104,n
CC1CCCN(S(=O)(=O)c2ccc(C(=O)NC(C)c3ccccc3)cc2)C1 (centres undefined),n,x,x,x,x,x,x,x
Cc1ccc(C(=O)N[C@@H](C)CN2C3=NC[C@H](C(C)C)N3C[C@H]2Cc2ccc(O)cc2)cc1Br,n,n,n,n,n,n,x,x
O=c1[nH]nc(Br)c(=O)n1C(c1ccccc1)c1ccccc1,n,x,x,x,x,x,x,x
Cc1cc(C)c(S(=O)(=O)N2CCCC(C(=O)NCc3ccncc3)C2)c(C)c1 (centres undefined),n,n,n,n,n,n,x,x
COc1ccc(C2=NS(=O)(=O)N(C)C(C(=O)Nc3cc(C)ccc3O)=C2)cc1OC,-9.2,n,n,n,n,9,95,n
O=[N+]([O-])c1cccc(-c2nc(-c3ccccc3)c(-c3cccs3)[nH]2)c1,n,n,n,n,n,n,x,x
COc1ccccc1Oc1ccc(S(=O)(=O)N2CCCCC2C)cc1 (centres undefined),-12,n,n,n,n,n,108,0.16
COc1ccc(CCn2c(C)nc3ccccc3c2=O)cc1OC,n,n,n,n,n,n,x,x
CC(NC(=O)Nc1nnc(C(F)(F)F)s1)N1C(=O)C2C3C=CC(C3)C2C1=O (centres undefined),n,n,n,n,n,n,x,x
Cc1ccccc1Cn1nc(C)c(NC(=O)c2sc3ccccc3c2Cl)c1C,-9,n,n,n,n,n,149,0.11
c1ccc(Cn2nnnc2C(c2cccs2)N2CCCCCC2)cc1 (centres undefined),-10,n,n,n,n,n,116,0.13

# High-throughput results (PubChem)
